Results reported in ChEMBL document CHEMBL1145439, “Fluorine-18-labeled benzamide analogues for imaging the sigma2 receptor status of solid tumors with positron emission tomography” (J Med Chem, 2007).

Tests used:
[1] = Displacement of [3H]DTG from sigma 2 receptor in rat liver membrane after 120 mins; assay type: cell membranes
Method in brief: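 Rat liver membranes (~300 µg protein) incubated with ~5 nM [3H]DTG plus 1 µM (+)-pentazocine to mask σ1 sites, 120 min at room temperature; 10 µM haloperidol defines nonspecific binding; filtration and scintillation counting. One-site nonlinear regression IC50, converted to Ki by Cheng-Prusoff; mean ± SEM.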

[2] = Selectivity for rat liver sigma 2 receptor over guinea pig brain sigma 1 receptor
Blood [3] = assay: Biodistribution in blood of mouse EMT6 tumor bearing BALB/c mouse at 10 to 20 uCi after 5 mins; assay type: ADME, organism-based; conditions: in vivo
Method in brief: (§1)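 EMT-6 cells (5×10^5 in 100 µL PBS) implanted s.c. in scapular region of female Balb/c mice (~2 months, 17-22 g); studied 7-10 days later at ~0.2 cm3 tumor. 18F tracer 10-20 µCi in 100-150 µL saline via tail vein; ≥4 mice per time point; tissue removed at sacrifice, weighed, gamma-counted; %ID/g calculated.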

Blood [4] = assay: Biodistribution in blood of mouse EMT6 tumor bearing BALB/c mouse at 10 to 20 uCi after 30 mins; assay type: ADME, organism-based; conditions: in vivo, 0.5 h; method in brief: as §1
Blood [5] = assay: Biodistribution in blood of mouse EMT6 tumor bearing BALB/c mouse at 10 to 20 uCi after 60 mins; assay type: ADME, organism-based; conditions: in vivo, 1 h; method in brief: as §1
Blood [6] = assay: Biodistribution in blood of mouse EMT6 tumor bearing BALB/c mouse at 10 to 20 uCi after 120 mins; assay type: ADME, organism-based; conditions: in vivo, 2 h; method in brief: as §1
Lung [7] = assay: Biodistribution in lung of mouse EMT6 tumor bearing BALB/c mouse at 10 to 20 uCi after 5 mins; assay type: ADME, organism-based; conditions: in vivo; method in brief: as §1
Lung [8] = assay: Biodistribution in lung of mouse EMT6 tumor bearing BALB/c mouse at 10 to 20 uCi after 30 mins; assay type: ADME, organism-based; conditions: in vivo, 0.5 h; method in brief: as §1
Lung [9] = assay: Biodistribution in lung of mouse EMT6 tumor bearing BALB/c mouse at 10 to 20 uCi after 60 mins; assay type: ADME, organism-based; conditions: in vivo, 1 h; method in brief: as §1
Lung [10] = assay: Biodistribution in lung of mouse EMT6 tumor bearing BALB/c mouse at 10 to 20 uCi after 120 mins; assay type: ADME, organism-based; conditions: in vivo, 2 h; method in brief: as §1
Liver [11] = assay: Biodistribution in liver of mouse EMT6 tumor bearing BALB/c mouse at 10 to 20 uCi after 5 mins; assay type: ADME, organism-based; conditions: in vivo; method in brief: as §1
Liver [12] = assay: Biodistribution in liver of mouse EMT6 tumor bearing BALB/c mouse at 10 to 20 uCi after 30 mins; assay type: ADME, organism-based; conditions: in vivo, 0.5 h; method in brief: as §1
Liver [13] = assay: Biodistribution in liver of mouse EMT6 tumor bearing BALB/c mouse at 10 to 20 uCi after 60 mins; assay type: ADME, organism-based; conditions: in vivo, 1 h; method in brief: as §1
Liver [14] = assay: Biodistribution in liver of mouse EMT6 tumor bearing BALB/c mouse at 10 to 20 uCi after 120 mins; assay type: ADME, organism-based; conditions: in vivo, 2 h; method in brief: as §1
Kidney [15] = assay: Biodistribution in kidney of mouse EMT6 tumor bearing BALB/c mouse at 10 to 20 uCi after 5 mins; assay type: ADME, organism-based; conditions: in vivo; method in brief: as §1
Kidney [16] = assay: Biodistribution in kidney of mouse EMT6 tumor bearing BALB/c mouse at 10 to 20 uCi after 30 mins; assay type: ADME, organism-based; conditions: in vivo, 0.5 h; method in brief: as §1
Kidney [17] = assay: Biodistribution in kidney of mouse EMT6 tumor bearing BALB/c mouse at 10 to 20 uCi after 60 mins; assay type: ADME, organism-based; conditions: in vivo, 1 h; method in brief: as §1
Kidney [18] = assay: Biodistribution in kidney of mouse EMT6 tumor bearing BALB/c mouse at 10 to 20 uCi after 120 mins; assay type: ADME, organism-based; conditions: in vivo, 2 h; method in brief: as §1
Muscle tissue [19] = assay: Biodistribution in muscle of EMT6 tumor bearing BALB/c mouse at 10 to 20 uCi after 5 mins; assay type: ADME, organism-based; conditions: in vivo; method in brief: as §1
Muscle tissue [20] = assay: Biodistribution in muscle of mouse EMT6 tumor bearing BALB/c mouse at 10 to 20 uCi after 30 mins; assay type: ADME, organism-based; conditions: in vivo, 0.5 h; method in brief: as §1
Muscle tissue [21] = assay: Biodistribution in muscle of mouse EMT6 tumor bearing BALB/c mouse at 10 to 20 uCi after 60 mins; assay type: ADME, organism-based; conditions: in vivo, 1 h; method in brief: as §1
Muscle tissue [22] = assay: Biodistribution in muscle of mouse EMT6 tumor bearing BALB/c mouse at 10 to 20 uCi after 120 mins; assay type: ADME, organism-based; conditions: in vivo, 2 h; method in brief: as §1
Adipose tissue [23] = assay: Biodistribution in fat of mouse EMT6 tumor bearing BALB/c mouse at 10 to 20 uCi after 5 mins; assay type: ADME, organism-based; conditions: in vivo; method in brief: as §1
Adipose tissue [24] = assay: Biodistribution in fat of mouse EMT6 tumor bearing BALB/c mouse at 10 to 20 uCi after 30 mins; assay type: ADME, organism-based; conditions: in vivo, 0.5 h; method in brief: as §1
Adipose tissue [25] = assay: Biodistribution in fat of mouse EMT6 tumor bearing BALB/c mouse at 10 to 20 uCi after 60 mins; assay type: ADME, organism-based; conditions: in vivo, 1 h; method in brief: as §1
Adipose tissue [26] = assay: Biodistribution in fat of mouse EMT6 tumor bearing BALB/c mouse at 10 to 20 uCi after 120 mins; assay type: ADME, organism-based; conditions: in vivo, 2 h; method in brief: as §1
Heart [27] = assay: Biodistribution in heart of mouse EMT6 tumor bearing BALB/c mouse at 10 to 20 uCi after 5 mins; assay type: ADME, organism-based; conditions: in vivo; method in brief: as §1
Heart [28] = assay: Biodistribution in heart of mouse EMT6 tumor bearing BALB/c mouse at 10 to 20 uCi after 30 mins; assay type: ADME, organism-based; conditions: in vivo, 0.5 h; method in brief: as §1
Heart [29] = assay: Biodistribution in heart of mouse EMT6 tumor bearing BALB/c mouse at 10 to 20 uCi after 60 mins; assay type: ADME, organism-based; conditions: in vivo, 1 h; method in brief: as §1
Heart [30] = assay: Biodistribution in heart of EMT6 tumor bearing BALB/c mouse at 10 to 20 uCi after 120 mins; assay type: ADME, organism-based; conditions: in vivo, 2 h; method in brief: as §1
Brain [31] = assay: Biodistribution in brain of EMT6 tumor bearing BALB/c mouse at 10 to 20 uCi after 5 mins; assay type: ADME, organism-based; conditions: in vivo; method in brief: as §1
Brain [32] = assay: Biodistribution in brain of EMT6 tumor bearing BALB/c mouse at 10 to 20 uCi after 30 mins; assay type: ADME, organism-based; conditions: in vivo, 0.5 h; method in brief: as §1
Brain [33] = assay: Biodistribution in brain of EMT6 tumor bearing BALB/c mouse at 10 to 20 uCi after 60 mins; assay type: ADME, organism-based; conditions: in vivo, 1 h; method in brief: as §1
Brain [34] = assay: Biodistribution in brain of mouse EMT6 tumor bearing BALB/c mouse at 10 to 20 uCi after 120 mins; assay type: ADME, organism-based; conditions: in vivo, 2 h; method in brief: as §1
Bone [35] = assay: Biodistribution in bone of mouse EMT6 tumor bearing BALB/c mouse at 10 to 20 uCi after 5 mins; assay type: ADME, organism-based, Bone element; conditions: in vivo; method in brief: as §1
Bone [36] = assay: Biodistribution in bone of mouse EMT6 tumor bearing BALB/c mouse at 10 to 20 uCi after 30 mins; assay type: ADME, organism-based, Bone element; conditions: in vivo, 0.5 h; method in brief: as §1
Bone [37] = assay: Biodistribution in bone of mouse EMT6 tumor bearing BALB/c mouse at 10 to 20 uCi after 60 mins; assay type: ADME, organism-based, Bone element; conditions: in vivo, 1 h; method in brief: as §1
Bone [38] = assay: Biodistribution in bone of mouse EMT6 tumor bearing BALB/c mouse at 10 to 20 uCi after 120 mins; assay type: ADME, organism-based, Bone element; conditions: in vivo, 2 h; method in brief: as §1
EMT6 [39] = assay: Biodistribution in tumor of mouse EMT6 tumor bearing BALB/c mouse at 10 to 20 uCi after 5 mins; assay type: ADME, organism-based; conditions: emt6, 5 min; method in brief: as §1
EMT6 [40] = assay: Biodistribution in tumor of EMT6 tumor bearing BALB/c mouse 10 to 20 uCi after 30 mins; assay type: ADME, organism-based; conditions: emt6, 0.5 h; method in brief: as §1
EMT6 [41] = assay: Biodistribution in tumor of mouse EMT6 tumor bearing BALB/c mouse at 10 to 20 uCi after 60 mins; assay type: ADME, organism-based; conditions: emt6, 1 h; method in brief: as §1
EMT6 [42] = assay: Biodistribution in tumor of mouse EMT6 tumor bearing BALB/c mouse at 10 to 20 uCi after 120 mins; assay type: ADME, organism-based; conditions: emt6, 2 h; method in brief: as §1

COc1cc2c(cc1OC)CN(CCCCNC(=O)c1cc(I)cc(OC)c1OCCF)CC2
Ki [1]: 0.26 nM | Ratio Ki [2]: 8190

COc1cc2c(cc1OC)CN(CCCCNC(=O)c1cc(I)ccc1OCC[18F])CC2
Drug uptake (Blood [3]): 4.6 % ID/g | Drug uptake (Blood [4]): 4.3 % ID/g | Drug uptake (Blood [5]): 3.39 % ID/g | Drug uptake (Blood [6]): 1.92 % ID/g | Drug uptake (Lung [7]): 9.71 % ID/g | Drug uptake (Lung [8]): 4.07 % ID/g | Drug uptake (Lung [9]): 2.34 % ID/g | Drug uptake (Lung [10]): 1.36 % ID/g | Drug uptake (Liver [11]): 37.26 % ID/g | Drug uptake (Liver [12]): 17.35 % ID/g | Drug uptake (Liver [13]): 7.31 % ID/g | Drug uptake (Liver [14]): 4.25 % ID/g | Drug uptake (Kidney [15]): 36.07 % ID/g | Drug uptake (Kidney [16]): 17.43 % ID/g | Drug uptake (Kidney [17]): 9.36 % ID/g | Drug uptake (Kidney [18]): 3.92 % ID/g | Drug uptake (Muscle tissue [19]): 1.52 % ID/g | Drug uptake (Muscle tissue [20]): 1.12 % ID/g | Drug uptake (Muscle tissue [21]): 0.83 % ID/g | Drug uptake (Muscle tissue [22]): 0.6 % ID/g | Drug uptake (Adipose tissue [23]): 2.32 % ID/g | Drug uptake (Adipose tissue [24]): 1.04 % ID/g | Drug uptake (Adipose tissue [25]): 0.62 % ID/g | Drug uptake (Adipose tissue [26]): 0.44 % ID/g | Drug uptake (Heart [27]): 3.22 % ID/g | Drug uptake (Heart [28]): 2.37 % ID/g | Drug uptake (Heart [29]): 1.61 % ID/g | Drug uptake (Heart [30]): 1 % ID/g | Drug uptake (Brain [31]): 0.55 % ID/g | Drug uptake (Brain [32]): 0.44 % ID/g | Drug uptake (Brain [33]): 0.36 % ID/g | Drug uptake (Brain [34]): 0.37 % ID/g | Drug uptake (Bone [35]): 2.59 % ID/g | Drug uptake (Bone [36]): 1.31 % ID/g | Drug uptake (Bone [37]): 0.99 % ID/g | Drug uptake (Bone [38]): 1.67 % ID/g | Drug uptake (EMT6 [39]): 2.54 % ID/g | Drug uptake (EMT6 [40]): 2.81 % ID/g | Drug uptake (EMT6 [41]): 2.72 % ID/g | Drug uptake (EMT6 [42]): 1.92 % ID/g

COc1cc2c(cc1OC)CN(CCCCNC(=O)c1cc(I)ccc1OCCF)CC2
Ki [1]: 1.06 nM

COc1cc2c(cc1OC)CN(CCNC(=O)c1cc(C)ccc1OCCF)CC2
Ki [1]: 102 nM | Ratio Ki [2]: 222
